In ChEMBL document CHEMBL4038323, “Discovery and Kinetic Profiling of 7-Aryl-1,2,4-triazolo[4,3-a]pyridines: Positive Allosteric Modulators of the Metabotropic Glutamate Receptor 2” (J Med Chem, 2017):

Legend:
[1] = molecular target: T1, Metabotropic glutamate receptor 2 (Homo sapiens, UniProt Q14416); assay: Displacement of [3H]-JNJ46281222 from human metabotropic glutamate receptor 2 expressed in CHOK1 cell membranes after 60 mins by microbeta counting analysis
Target sequence in this assay (Q14416 whole entry): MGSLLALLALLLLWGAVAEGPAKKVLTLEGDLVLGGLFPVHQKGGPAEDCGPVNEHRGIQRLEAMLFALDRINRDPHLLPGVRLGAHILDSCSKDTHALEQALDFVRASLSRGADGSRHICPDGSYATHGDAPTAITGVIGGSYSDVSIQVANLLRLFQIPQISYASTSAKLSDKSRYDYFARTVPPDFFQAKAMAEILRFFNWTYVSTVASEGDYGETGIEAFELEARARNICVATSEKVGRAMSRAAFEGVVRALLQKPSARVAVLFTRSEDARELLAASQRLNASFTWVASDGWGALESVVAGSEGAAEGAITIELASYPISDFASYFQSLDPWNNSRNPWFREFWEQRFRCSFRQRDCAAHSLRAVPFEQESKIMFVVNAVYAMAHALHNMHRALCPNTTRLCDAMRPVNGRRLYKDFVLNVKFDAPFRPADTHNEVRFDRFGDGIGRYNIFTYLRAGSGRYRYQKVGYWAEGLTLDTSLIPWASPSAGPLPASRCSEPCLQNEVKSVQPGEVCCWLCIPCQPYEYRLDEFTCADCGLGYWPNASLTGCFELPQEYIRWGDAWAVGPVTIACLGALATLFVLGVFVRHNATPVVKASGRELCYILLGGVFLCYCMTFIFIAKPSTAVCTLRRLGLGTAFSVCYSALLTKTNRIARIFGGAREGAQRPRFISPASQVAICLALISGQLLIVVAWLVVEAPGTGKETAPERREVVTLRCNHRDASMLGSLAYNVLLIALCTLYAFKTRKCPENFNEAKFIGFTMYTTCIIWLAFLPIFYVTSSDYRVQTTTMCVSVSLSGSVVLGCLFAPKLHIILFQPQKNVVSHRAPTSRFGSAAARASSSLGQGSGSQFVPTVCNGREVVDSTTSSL

[2] = molecular target: T1, Metabotropic glutamate receptor 2; assay: Displacement of [3H]JNJ-46281222 from human metabotropic glutamate receptor 2 expressed in CHOK1 cell membranes assessed as residence time measured every 30 sec for 120 mins by scintillation proximity assay
Method in brief: (§1)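 For the SPA competition association, CHO-K1_hmGlu2 membranes (20 µg) were pre-coupled 30 min to WGA SPA beads, then mixed with 6 nM [3H]JNJ-46281222, competitor and 1 mM glutamate. Counts were read every 30 s for 120 min at 28°C.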
Target sequence in this assay (Q14416 19-872 limits assumed): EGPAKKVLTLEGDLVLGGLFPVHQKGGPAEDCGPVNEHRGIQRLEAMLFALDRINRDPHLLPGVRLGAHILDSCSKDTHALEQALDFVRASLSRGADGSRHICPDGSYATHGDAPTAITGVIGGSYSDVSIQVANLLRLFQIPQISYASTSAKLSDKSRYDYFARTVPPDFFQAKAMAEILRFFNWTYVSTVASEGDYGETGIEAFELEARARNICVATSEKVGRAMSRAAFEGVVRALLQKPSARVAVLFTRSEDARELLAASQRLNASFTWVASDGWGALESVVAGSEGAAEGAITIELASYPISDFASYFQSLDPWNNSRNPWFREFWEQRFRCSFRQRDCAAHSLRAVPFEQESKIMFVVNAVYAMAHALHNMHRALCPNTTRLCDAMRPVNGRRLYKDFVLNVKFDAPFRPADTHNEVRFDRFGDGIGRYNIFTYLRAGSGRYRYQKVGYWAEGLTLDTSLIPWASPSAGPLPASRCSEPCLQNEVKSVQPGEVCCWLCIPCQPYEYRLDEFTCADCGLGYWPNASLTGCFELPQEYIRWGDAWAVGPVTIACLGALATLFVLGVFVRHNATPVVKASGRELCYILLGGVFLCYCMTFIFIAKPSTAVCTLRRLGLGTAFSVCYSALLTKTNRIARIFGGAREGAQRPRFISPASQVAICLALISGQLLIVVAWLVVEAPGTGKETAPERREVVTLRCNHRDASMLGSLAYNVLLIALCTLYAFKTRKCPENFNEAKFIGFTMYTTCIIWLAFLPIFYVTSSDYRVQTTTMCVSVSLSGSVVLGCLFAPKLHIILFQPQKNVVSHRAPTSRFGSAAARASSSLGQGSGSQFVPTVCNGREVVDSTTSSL

[3] = molecular target: T1, Metabotropic glutamate receptor 2; assay: Binding affinity to human metabotropic glutamate receptor 2 expressed in CHOK1 cell membranes by scintillation proximity assay
Target sequence in this assay (Q14416 whole entry): as the sequence (Q14416 whole entry) above

[4] = molecular target: T1, Metabotropic glutamate receptor 2; assay: Displacement of [3H]JNJ-46281222 from human metabotropic glutamate receptor 2 expressed in CHOK1 cell membranes assessed as association rate constant measured every 30 sec for 120 mins by scintillation proximity assay; method in brief: as §1
Target sequence in this assay (Q14416 19-872 limits assumed): as the sequence (Q14416 19-872 limits assumed) above

[5] = molecular target: T1, Metabotropic glutamate receptor 2; assay: Positive allosteric modulation of human metabotropic glutamate receptor 2 expressed in CHOK1 cell membranes assessed as increase in glutamate-induced [35S]GTPgammaS binding preincubated for 30 mins followed by [35S]GTPgammaS addition measured after 30 mins by Topcount scintillation counting method; format: functional
Target sequence in this assay (Q14416 whole entry): as the sequence (Q14416 whole entry) above

[6] = molecular target: T1, Metabotropic glutamate receptor 2; assay: Displacement of [3H]JNJ-46281222 from human metabotropic glutamate receptor 2 expressed in CHOK1 cell membranes assessed as dissociation rate constant measured every 30 sec for 120 mins by scintillation proximity assay; method in brief: as §1
Target sequence in this assay (Q14416 19-872 limits assumed): as the sequence (Q14416 19-872 limits assumed) above

Compound	Ki [1] [nM]	TIME [2] [h]	Kd [3] [nM]	K [4]	EC50 [5] [nM]	K [6] [min⁻¹]
Cc1ccc(Oc2ccc(-c3ccn4c(CC5CC5)nnc4c3C)cc2F)c(C)n1	21.9	0.193	10	8.6 ×10⁶ /M/min	77.6	0.086
Cc1ccc(Oc2ccc(-c3ccn4c(CC5CC5)nnc4c3C(C)C)cc2F)c(C)n1	25.1	0.237	10.7	6.5 ×10⁶ /M/min	28.2	0.07
COc1ccc(COc2ccc(-c3ccn4c(CC5CC5)nnc4c3C(F)(F)F)cc2F)cn1	11.7	0.0967	16	1.1 ×10⁷ /M/min	40.7	0.173
CC(C)Nc1ccc(-c2ccn3c(CC4CC4)nnc3c2C(F)(F)F)cc1Cl	3.89	0.137	3.4	3.6 ×10⁷ /M/min	17.4	0.121
O[C@H]1CC[C@H](Nc2ccc(-c3ccn4c(CC5CC5)nnc4c3Cl)cc2Cl)CC1	3.02	0.197	12.7	6.7 ×10⁶ /M/min	33.1	0.084
Clc1cc(-c2ccn3c(CC4CC4)nnc3c2Cl)ccc1OC1CCOCC1	22.9	0.182	28.1	3.3 ×10⁶ /M/min	224	0.092
Fc1cc(-c2ccn3c(CC4CC4)nnc3c2Cl)ccc1Oc1ccnc(C2CC2)c1	53.7	0.228	42.7	1.7 ×10⁶ /M/min	87.1	0.073
COc1ccc(COc2ccc(-c3ccn4c(CC5CC5)nnc4c3C(F)(F)F)cc2)cn1	8.71	0.133	8.7	1.4 ×10⁷ /M/min	57.5	0.125
Cc1cc(-c2nc(CN3CCNCC3)no2)cc2c1C(=O)N(Cc1ccc(OC(F)(F)F)cc1)C2		0.13		2.1 ×10⁵ /M/min		0.128
FC(F)(F)c1c(-c2ccc(CNC3CCOCC3)c(Cl)c2)ccn2c(CC3CC3)nnc12	61.7	0.183	54	1.7 ×10⁶ /M/min	631	0.091
O[C@H]1CC[C@H](Oc2ccc(-c3ccn4c(CC5CC5)nnc4c3C(F)(F)F)cc2Cl)CC1	1.91	0.468	3	1.2 ×10⁷ /M/min	25.1	0.036
CCOCc1nnc2c(C(F)(F)F)c(-c3ccc(Oc4ccc(C)nc4C)c(F)c3)ccn12	11.7	0.223	2.1	3.6 ×10⁷ /M/min	29.5	0.075
O[C@H]1CC[C@H](Nc2ccc(-c3ccn4c(CC5CC5)nnc4c3C(F)(F)F)cc2Cl)CC1		0.513		1.1 ×10⁷ /M/min		0.033
O[C@H]1CC[C@@H](Nc2ccc(-c3ccn4c(CC5CC5)nnc4c3C(F)(F)F)cc2Cl)CC1		0.285		5.7 ×10⁶ /M/min		0.058
FC(F)(F)c1c(-c2ccc(NC3CC3)c(Cl)c2)ccn2c(CC3CC3)nnc12	2.24	0.188	1.2	7.7 ×10⁷ /M/min	7.76	0.088
COc1ccc(CNc2ccc(-c3ccn4c(CC5CC5)nnc4c3C(F)(F)F)cc2)cn1	3.16	0.243	2	3.4 ×10⁷ /M/min	15.1	0.069

Compound	Ki [1] [nM]	TIME [2] [h]	Kd [3] [nM]	K [4]	EC50 [5] [nM]	K [6] [min⁻¹]
O[C@H]1CC[C@@H](Oc2ccc(-c3ccn4c(CC(F)(F)F)nnc4c3Cl)cc2Cl)CC1	32.4	0.295	8.1	6.9 ×10⁶ /M/min	97.7	0.056
CCc1cc(Oc2ccc(-c3ccn4c(CC5CC5)nnc4c3Cl)cc2F)ccn1	18.6	0.24	23.3	3 ×10⁶ /M/min	100	0.069
CCOCc1nnc2c(Cl)c(-c3ccc(Oc4ccc(C)nc4C)c(F)c3)ccn12	6.46	0.22	25.2	3 ×10⁶ /M/min	74.1	0.076
Clc1cc(-c2ccn3c(CC4CC4)nnc3c2Cl)ccc1NC1CC1	6.76	0.198	6.1	1.4 ×10⁷ /M/min	29.5	0.084
O[C@H]1CC[C@H](Oc2ccc(-c3ccn4c(CC(F)(F)F)nnc4c3Cl)cc2Cl)CC1	11.5	0.122	16.6	8.3 ×10⁶ /M/min	158	0.137
COc1ccc(CNc2ccc(-c3ccn4c(CC5CC5)nnc4c3C(F)(F)F)cc2F)cn1	2.04	0.378	2.9	1.5 ×10⁷ /M/min	5.89	0.044
Cc1ccc(Oc2ccc(-c3ccn4c(CC5CC5)nnc4c3C)cc2Cl)c(C)n1	14.8	0.175	17.4	5.5 ×10⁶ /M/min	17.4	0.096
Cc1cc(Oc2ccc(-c3ccn4c(CC5CC5)nnc4c3C(F)(F)F)cc2F)cc(C)n1	10	0.175	11.5	8.3 ×10⁶ /M/min	64.6	0.095
Cc1cc(Oc2ccc(-c3ccn4c(CC5CC5)nnc4c3Cl)cc2F)ccn1	63.1	0.173	37.6	2.6 ×10⁶ /M/min	251	0.096
CC(C)Nc1ccc(-c2ccn3c(CC4CC4)nnc3c2C(F)(F)F)cc1F	8.91	0.167	2.2	4.6 ×10⁷ /M/min	93.3	0.1
Cc1ccc(Oc2ccc(-c3ccn4c(CC5CC5)nnc4c3Cl)cc2F)c(C)n1	1.95	0.172	15.3	6.3 ×10⁶ /M/min	40.7	0.097
CC(C)Nc1ccc(-c2ccn3c(CC4CC4)nnc3c2Cl)cc1F	61.7	0.165	20.3	5 ×10⁶ /M/min	224	0.101
COc1ccc(CNc2ccc(-c3ccn4c(CC5CC5)nnc4c3Cl)cc2)cn1	7.41	0.172	15.6	6.2 ×10⁶ /M/min	151	0.097
Cc1cc(Oc2ccc(-c3ccn4c(CC5CC5)nnc4c3C(F)(F)F)cc2F)ccn1	7.08	0.185	9.2	9.8 ×10⁶ /M/min	56.2	0.09
Cc1c(OCc2cccc(-c3ccc(C(=O)O)cc3)c2)cc2c(c1C)C(=O)C(C1CCCC1)C2 (stereo not given)		0.193		4.6 ×10⁶ /M/min		0.086
Cc1ccc(Oc2ccc(-c3ccn4c(CC5CC5)nnc4c3C(F)(F)F)cc2Cl)c(C)n1	1.51	0.378	7.3	6.1 ×10⁶ /M/min	2.88	0.044
